XBP1 UPR activ: activators of adaptive arm of unfolded protein response (XBP1) | CHO-XBP1 luciferase reporter, IRE1-XBP1 UPR activation, luminescence; percent of tunicamycin response, DMSO as zero | activation, % at 20 µM | actives 0.33% (n = 330,000) | AID 463104;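 active = versus positive control, 20 µM dose yields 30% or more activation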
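assay system = CHO-XBP1 luciferase reporter cells | amount = 1000 cells/well | buffer or medium = F12 plus 10% FBS | compound dosing = single point, 20 µM final compound, 1% DMSO | incubation = 16-18 h cell attachment at 37 °C, then 6 h compound exposure | detection = Steady-Glo luminescence read | controls = tunicamycin 10 µg/mL and vehicle-only wells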
Beta cell apopt: beta cell apoptosis inhibition. INS-1E cytokine-induced death, ATP luminescence, 48 h; percent of positive-control rescue, neutral wells zero. protection from apoptosis, % (no concentration beside the values). actives 0.8% (n = 300,000). AID 435005;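 active = Every replicate reaches about 75%, or at least half do and their mean reaches it too, limit read from the data; inconclusive = At least half of replicates reach the limit but their mean does not; inactive = Under half of replicates reach the limit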;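 also: higher means more ATP so stronger rescue from cytokine killing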
SKKanGAS inh: SKKanGAS growth inhibition | S. pyogenes SKKanGAS, kanamycin growth, BacTiter-Glo, 6 h | actives 1.3% (n = 300,000) | inhibition, % at 7.5 µM;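 active = mean replicate score, as percent of positive control median, at least 50; inconclusive = mean below 50 but one replicate at or above 50; inactive = mean and every replicate below 50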;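 also: strain carries kanamycin resistance gene driven by streptokinase promoter and grows in 40 µg/ml kanamycin; loss of luminescence reflects streptokinase promoter inhibition or plain growth inhibition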
CSC inhib: blocks cancer stem cells; AID 2717; cancer stem cell-like cells viability, luminescence; actives 1.1% (n = 300,000); inhibition, % at 7.5 µM; in the data active = inhibition above about 75%; inconclusive = no clear call, values can overlap the other calls; tested in HMLE shEcad cells
CHOP UPR activ: activators of apoptotic arm of unfolded protein response (CHOP); activation, % at 10 µM; CHO-CHOP luciferase reporter, UPR activation, luminescence; percent of tunicamycin response over DMSO baseline; actives 0.34% (n = 330,000);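 active = at 10 µM dose, activation of 40% or more, normalized to positive control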
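Test system: CHO CHOP reporter cells. Input: 500 CHO-CHOP cells per well. Medium: F12 with 10% FBS. Technique: luciferase luminescence. Measure: percent activation relative to tunicamycin control. Dosing: 10 µM compound, 0.5% DMSO. Timing: 16-18 h cell attachment, then 6 h compound exposure, 37 °C.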
Mdm2 MdmX PPI: human Mdm2/MdmX binding inhibition; actives 3% (n = 330,000); AID 485346; inhibition, % at 8 µM; O15151+Q00987; SaOS-2 split-luciferase Mdm2/MdmX complementation, luminescence;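 active = inhibition of at least 50% at 8 µM in the primary screen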
Target sequence (O15151 whole entry, looked up): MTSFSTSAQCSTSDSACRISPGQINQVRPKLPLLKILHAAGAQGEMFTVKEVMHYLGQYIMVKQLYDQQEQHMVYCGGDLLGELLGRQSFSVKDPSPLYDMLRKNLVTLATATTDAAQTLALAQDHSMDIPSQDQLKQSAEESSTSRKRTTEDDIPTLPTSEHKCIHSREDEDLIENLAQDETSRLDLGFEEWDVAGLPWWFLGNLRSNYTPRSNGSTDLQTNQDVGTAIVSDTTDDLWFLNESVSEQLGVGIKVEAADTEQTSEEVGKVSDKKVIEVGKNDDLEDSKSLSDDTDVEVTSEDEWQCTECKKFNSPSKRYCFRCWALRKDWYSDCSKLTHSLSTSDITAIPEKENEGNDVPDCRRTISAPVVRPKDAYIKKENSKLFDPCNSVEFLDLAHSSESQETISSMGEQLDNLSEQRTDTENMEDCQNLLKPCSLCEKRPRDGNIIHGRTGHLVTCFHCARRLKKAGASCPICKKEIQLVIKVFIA
Target sequence (Q00987 whole entry, looked up): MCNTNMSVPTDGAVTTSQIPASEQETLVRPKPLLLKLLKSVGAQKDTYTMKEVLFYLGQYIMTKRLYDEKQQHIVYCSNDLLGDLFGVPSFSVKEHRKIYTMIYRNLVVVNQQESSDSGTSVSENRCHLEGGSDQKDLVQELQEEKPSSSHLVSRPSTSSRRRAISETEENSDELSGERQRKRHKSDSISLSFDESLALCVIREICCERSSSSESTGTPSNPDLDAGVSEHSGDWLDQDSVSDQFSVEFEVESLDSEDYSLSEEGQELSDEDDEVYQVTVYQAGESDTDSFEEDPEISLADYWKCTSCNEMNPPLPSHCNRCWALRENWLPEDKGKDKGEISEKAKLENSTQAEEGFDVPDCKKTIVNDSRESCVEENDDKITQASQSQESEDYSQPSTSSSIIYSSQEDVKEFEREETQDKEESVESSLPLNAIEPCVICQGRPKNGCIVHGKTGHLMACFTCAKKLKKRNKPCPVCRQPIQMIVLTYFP
CHOP UPR conf: apoptotic UPR (CHOP) activation, confirmed. CHO-CHOP cells, CHOP-luciferase reporter luminescence; percent of tunicamycin response, DMSO as zero. actives 64% (n = 1,000). activation, % at 10 µM. shares compounds with CHOP UPR activ; in the data active = activation above about 33%
XBP1 UPR conf: confirmation of adaptive unfolded protein response (XBP1) activators | shares compounds with XBP1 UPR activ | CHO-XBP1 IRE1-XBP1 luciferase reporter, luminescence | activation, % at 20 µM | actives 63% (n = 1,000);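 active = reporter signal at least 30% of the positive control's activation in two or more of four replicate wells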
Mdm2 MdmX conf: human Mdm2/MdmX binding inhibition, confirmed. shares compounds with Mdm2 MdmX PPI. luminescent assay. inhibition, % at 8 µM. actives 55% (n = 10,000). AID 489028; in the data active = inhibition above about 40%
Full FLuc ctr: full-length luciferase inhibition in Mdm2/MdmX counter-screen. inhibition, % at 8 µM. shares compounds with Mdm2 MdmX PPI. actives 77% (n = 6,200). SaOS-2 full-length luciferase counterscreen, luminescence;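 active = mean inhibition at 8 µM reaching about 37%, which flags the compound as non-specific, limit read from the data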;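 also: p53-null SaOS-2 cells with luciferase driven by a doxycycline-inducible promoter; compound on cells about two nights before reading with doxycycline added after day one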
A number is an active result; - = inactive; ? = inconclusive; . = no result given. Sampled rows, rich in hits. Any-hit rate of the full collection: about 4.8%.

SMILES | XBP1 UPR activ | Beta cell apopt | SKKanGAS inh | CSC inhib | CHOP UPR activ | Mdm2 MdmX PPI | CHOP UPR conf | Mdm2 MdmX conf | Full FLuc ctr | others
C/C(=N\NC(=O)c1ccc(F)cc1)c1ccccn1 | - | 110.9 | 88.5 | 104.3 | 302.8 | 97.3 | 266.7 | 60.0 | 58.2
C[C@@H]1COC(=O)[C@H](NC(=O)OCC2c3ccccc3-c3ccccc32)C/C=C\C[C@@H](CC(=O)N(CCO)Cc2ccccc2)C(=O)N1 | - | - | . | . | - | - | . | . | .
COc1ccc(C(=O)C(CN2CCCC2)c2ccccc2)cc1 (stereo not drawn) | - | - | - | 86.2 | 65.6 | 98.7 | 38.5 | 64.0 | -
COc1ccc(C/C(N)=N/n2cnnc2)cc1Cl | - | - | - | - | - | - | . | . | .
COc1ccc(N=C2S/C(=C\c3ccc(N4CCOCC4)o3)C(=O)N2CCc2c[nH]c3ccccc23)cc1 | - | 105 | 59 | - | 139 | 95 | 73 | 99 | -
Cc1nc(N2CCN(S(=O)(=O)c3ccccc3C#N)CC2)c2c(-c3ccccc3)csc2n1 | - | - | . | - | - | - | . | . | .
Cc1ccc(Cn2ncc(Cl)c(Cl)c2=O)cc1 | - | - | - | - | 42 | 80 | - | 51 | -
Cn1nnnc1Sc1ncnc2scc(-c3cc4ccccc4o3)c12 | - | 89 | . | 115 | 86 | 100 | 118 | 99 | 51
CN(Cc1ccccc1N1CCCC1)C(=O)c1cc2cc(Cl)ccc2o1 | - | - | . | - | - | - | . | . | .
COCC(=O)N1CCC(Oc2ccc(C(=O)NCCCC3CCCC3)cc2)CC1 | - | - | - | - | - | - | . | . | .
CC(C)C(=O)NC(=S)N(Cc1ccccc1)Cc1ccccc1 | - | - | - | - | - | - | . | . | .
N#Cc1c(N2CCCC(O)C2)nc(N)c2c(N)nc3c(c12)CC(=O)N3C12CC3CC(CC(C3)C1)C2 (stereo not drawn) | - | - | - | - | 46 | 90 | - | 69 | 44
CCc1ccccc1NC(=S)N=Nc1c(O)n(C)c2ccc(S(=O)(=O)N3CCOCC3)cc12 | - | . | - | - | 51 | 52 | 53 | 60 | 53
COc1cccc2c1cc1c(=O)n(CC(=O)N3CCC(C)CC3)nc(C)n12 | - | - | - | - | - | - | . | . | .
NS(=O)(=O)c1cccc(NC(=O)COC(=O)CCN2C(=O)c3ccccc3C2=O)c1 | - | - | . | - | - | - | . | . | .
N=c1c(-c2nc3ccccc3[nH]2)cc(C(=O)c2ccco2)nn1-c1ccccc1 | 33 | - | - | - | 153 | - | 148 | . | . | XBP1 UPR conf=-
CSCCC(NS(=O)(=O)c1ccc2c(c1)OCCO2)C(=O)N(C)Cc1ccccc1F (stereo not drawn) | - | - | . | . | - | - | . | . | .
Cc1ccc(NC(=O)COC(=O)c2ccc(-n3nc(C)cc3C)cc2)c(F)c1 | - | - | . | - | - | - | . | . | .
Cn1cc(C(=O)N/N=C/c2cccs2)c2ccccc21 | - | - | - | - | - | - | . | . | .
CC(Nc1nc(-c2cccc(Br)c2)cs1)c1nc2cc(Cl)c(N3CCCCC3)cc2n1CCOCCO (stereo not drawn) | - | - | - | - | - | - | . | . | .
Cc1ccc(C(=O)C(C)OC(=O)CN2C(=O)NC3(CCCC3)C2=O)cc1 (stereo not drawn) | - | - | - | - | - | - | . | . | .
COc1ccccc1OCCN1CSC(=S)N(C)C1 | - | - | - | ? | 81.9 | 51.7 | - | - | 82.0
CCOC(=O)N1CCN(S(=O)(=O)c2ccc(C(=O)Nc3nc4c(s3)CC(C)CC4)cc2)CC1 (stereo not drawn) | 62 | - | - | - | 64 | 78 | 96 | - | . | XBP1 UPR conf=116
